Source: PubChem BioAssay AID588621 (Sanford-Burnham Center for Chemical Genomics, 2011)
The campaign covered roughly 360,000 compounds. About 890 (0.25%) were called active.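 The calls were made as follows: active = inhibition at 20 µM, scaled per plate between control wells, above about 37% (limit read from the data); inactive = the rest.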 This excerpt belongs to a sample that is enriched for actives.

Molecular target: Tyrosine-protein phosphatase non-receptor type 5 (Homo sapiens) (UniProt P54829)
Assay: inhibition of human PTPN5 enzyme activity – biochemical, fluorescence intensity, uHTS, primary screen (AID 588621);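 also: 0% = DMSO with enzyme and substrate and 100% = substrate only without enzyme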
Conditions: recombinant STEP, OMFP fluorogenic substrate, at 20 µM, hits give high values
Method in brief: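 medium = Bis-Tris buffer pH 6.0, 2.5 mM DTT, 0.005% Tween 20 | test system = STEP (striatal-enriched tyrosine phosphatase) enzyme, cell-free | measure = normalized % inhibition | compound dosing = 20 µM, 1% DMSO | also added = 25 µM OMFP | schedule = reaction 20 min, ambient temperature | measured by = fluorescence read at 480 nm ex / 540 nm em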

Tyrosine-protein phosphatase non-receptor type 5 (Homo sapiens), sequence (P54829 whole entry, looked up): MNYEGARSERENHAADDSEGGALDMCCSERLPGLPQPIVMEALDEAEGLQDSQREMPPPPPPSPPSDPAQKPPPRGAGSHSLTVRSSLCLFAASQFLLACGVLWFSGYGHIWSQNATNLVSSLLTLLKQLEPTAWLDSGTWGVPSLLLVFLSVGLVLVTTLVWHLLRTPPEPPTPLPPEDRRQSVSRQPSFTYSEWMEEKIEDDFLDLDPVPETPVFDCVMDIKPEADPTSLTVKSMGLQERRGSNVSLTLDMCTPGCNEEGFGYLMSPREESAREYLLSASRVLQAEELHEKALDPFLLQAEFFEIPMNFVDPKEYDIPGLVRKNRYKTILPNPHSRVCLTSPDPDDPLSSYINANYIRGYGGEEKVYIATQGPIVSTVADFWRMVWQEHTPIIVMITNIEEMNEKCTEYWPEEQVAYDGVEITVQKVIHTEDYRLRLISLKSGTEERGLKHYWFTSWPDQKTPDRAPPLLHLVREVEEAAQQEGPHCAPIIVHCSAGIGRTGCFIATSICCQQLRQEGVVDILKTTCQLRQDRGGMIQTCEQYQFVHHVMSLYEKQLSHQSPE

inhibition, inactive:
S=C(c1ccc(-c2ccccc2)o1)N1CCCCC1 10%, COc1ccc(CN2CCCC(CNC(=O)c3ccc(F)cc3)C2)cc1OC (configuration not stated) 0.7%, CC(C)NS(=O)(=O)c1ccc(OCC(=O)NC2CCCCCC2)cc1 -0.6%, Cc1ccn2c(=O)nc(SCC(=O)NCc3ccc(F)cc3)nc2c1 0.1%, CCc1ccc(C2C(C#N)=C(N)N(N3CCOCC3)C3=C2C(=O)CC(C)(C)C3)s1 (configuration not stated) -1.9%, CCOc1ccc(C(=O)NCC(=O)N2CCN(c3ccc(C(F)(F)F)cn3)CC2)cc1 -0.1%, CC(=O)c1ccc(NC(=O)CSC(=S)N2CCCC2)cc1 0.8%, Nc1ccccc1/C=N\N=C/c1ccccc1N -2.4%, C/C(=N\OC(=O)c1ccccc1)c1c(C)nc2cc(C)ccn12 -1.4%, CCOC(=O)C1CCN(c2c(Nc3cc(C)cc(C)c3)c(=O)c2=O)CC1 -2.8%, Cc1ccc(-n2c(SCC(=O)NCc3ccc4c(c3)OCO4)nnc2-c2cccnc2)c(C)c1 -2.7%, COc1ccc2oc(=N)c(C(=O)Nc3ccc(Br)cc3)cc2c1 -1.8%, CCCCSCCCNC(=O)C1CCC(CNS(=O)(=O)c2ccc(NC(C)=O)cc2)CC1 (configuration not stated) 1%, CCCS(=O)(=O)N1CCN=C1SCc1cccc(F)c1 0.3%, Cc1cc(C)cc(C(=O)OCC(=O)NCCNC(=O)COC(=O)c2cc(C)cc(C)c2)c1 1%, CC1CN(C(=O)COC(=O)c2cccc(NS(=O)(=O)c3ccccc3)c2)CC(C)O1 (configuration not stated) 0.4%, O=C(NCc1ccccc1)C(c1cccnc1)N(C(=O)c1csnn1)c1ccc(F)cc1 (configuration not stated) 2.3%, CC(=O)c1nc(N2C(=O)C3CC=C(C)CC3C2=O)sc1C (configuration not stated) -0.6%, COc1ccc(CCN2CC(C(=O)NCCN3CCNC3=O)CCC2=O)cc1 (configuration not stated) -4.2%, Cc1ccnc(NS(=O)(=O)c2ccc(NC(=O)c3ccc(S(=O)(=O)N(C)C)cc3)cc2)n1 10.2%, CCOC(=O)C/C(C)=N\Nc1ccc([N+](=O)[O-])cc1[N+](=O)[O-] 2.8%, Nc1cc(=O)c2[nH]cnc2[nH]1 -4.7%, CCc1ccc(NC(=O)CS(=O)CC(=O)N2CCN(c3ccccc3F)CC2)cc1 (configuration not stated) 2.2%, CCN1CCc2nc(NC(=O)c3cc(F)c(F)cc3Cl)sc2C1 -1.5%, O=C(COc1ccccc1F)NNC(=O)c1ccc(N2CCCCC2)c([N+](=O)[O-])c1 0.7%, CCCCC(=O)Nc1nc(C)c(-c2csc(Nc3ccc(Cl)cc3)n2)s1 -1.7%, Cc1cc(Cl)ccc1NC(=S)N1CCC(C(N)=O)(N2CCCCC2)CC1 -1.3%, c1ccc(-c2ccnc3nc(-n4cccc4)nn23)cc1 -3.2%, CCc1ccccc1N(CC(=O)NCCSCc1ccco1)S(C)(=O)=O -1.4%, CC1=CC(C)(C)NC(=S)N1c1ccccc1 -2.2%, Cc1c(CCC(=O)O)c(=O)oc2cc(OCc3ccc(Br)cc3)ccc12 5.4%, CCCC(=O)N1CCC1(C)C(=O)NCc1ccc(C(C)C)cc1 (configuration not stated) 1.5%, CC(C)Cc1ccc(C(C)C(=N)N)cc1 (configuration not stated) -2%, COc1ccc(NC(=O)COc2ccc(C(=O)OCC(=O)N(C)C3CCS(=O)(=O)C3)cc2OC)cc1 (configuration not stated) -4.8%, Cc1ccc(S(=O)(=O)c2c[nH]c3ccc(C)cc3c2=O)cc1 -0.1%, N#Cc1ccccc1-n1c(N)c(C(=O)N2CCCC2)sc1=S 7.5%, O=C(/C=C/Nc1ccc(S(=O)(=O)Nc2cnc3ccccc3n2)cc1)c1cccnc1 5.4%, C=CCn1c(=S)[nH]c2scc(-c3ccco3)c2c1=O 13.1%, CCc1c(Nc2ccccc2Cl)nc(N)[nH]c1=O -2.5%, CCOc1ccc(NC(=S)N2CCCCCC2)cc1 -2.3%, COc1cccc(-c2cnc(C(O)c3ccccc3OC)[nH]2)c1 (configuration not stated) -2.4%, COc1ccc(C2=NOC(Cn3nc(C(=O)NCc4ccc5c(c4)OCO5)cc3-c3ccccc3)C2)cc1 (configuration not stated) 0.9%, Cc1c(C#N)c2ncn(CC#N)c(=O)c2n1-c1ccccc1 -3.8%, O=C(NCc1ccco1)C1CCCN(S(=O)(=O)c2ccccc2)C1 (configuration not stated) 2.1%, Cc1ccc(C(=O)NCC(=O)OCc2nnc(-c3ccccc3)o2)cc1 -0.5%, COc1ccccc1NC(=O)C(C)OC(=O)CC1CCCC1 (configuration not stated) -2.3%, CCCn1c(C2CCCN2c2nc(-c3ccc(C)cc3)cs2)nc2cc(Cl)c(N3CCCCC3)cc21 (configuration not stated) 3.4%, CC1CCN(C(=O)CN(c2ccc(Oc3ccccc3)cc2)S(C)(=O)=O)CC1 2.5%, CCOC(=O)CCc1c(C)c2ccc(OCc3nn[nH]n3)c(C)c2oc1=O 2.9%, O=C1CCC(C(=O)Nc2ccc(OC(F)F)cc2)N1 (configuration not stated) 1.3%, Cc1cc(F)ccc1S(=O)(=O)Nc1ccc(C(=O)N(C)Cc2ccco2)cc1 2.5%, O=C(c1c(F)cccc1Cl)N1CCN(c2ccccn2)CC1 -1.8%, Cc1c(NC(=O)C(=O)N/N=C/c2cccs2)c(=O)n(-c2ccccc2)n1C 3.9%, CC(C)C(O)C1CCN(Cc2nc(Cc3ccccc3Cl)no2)CC1 (configuration not stated) -0.6%, CCCCNC(=O)c1c[nH]c2ccc(S(=O)(=O)Nc3ccc(OCC)cc3)cc2c1=O 4.4%, CCOC(=O)c1c(-n2cnnn2)sc(C)c1C 0.1%, COc1ccc(CCNC(=O)c2ccc(CS(=O)(=O)c3ccc(Br)cc3)o2)cc1OC -1.6%, CSc1nnc(C2CCCN(CC(=O)Nc3ccccc3N3CCOCC3)C2)n1C(C)C (configuration not stated) 7.7%, Cc1nc2ccc(NC(=S)N3CCC(C)CC3)cc2nc1C 2.1%, CCCC1C(=O)N2C(N(C)C)=Nc3ccc(C)cc3N2C1=O (configuration not stated) -0.2%, CCc1cccc(C)c1N(C(=O)Cn1c(CO)nc2ccccc21)C(C)COC (configuration not stated) -4.3%, Cc1ccc(-n2c(N)c(C(=O)N3CCOCC3)sc2=S)c(C)c1 5.2%, O=S(=O)(c1ccc(-c2ccno2)s1)N1CCCCC1 -0.2%, CCc1c(C)sc(NC(=O)OC)c1C(=O)N1CCOCC1 10.1%, C[C@H]1CN([C@@H](C)CO)C(=O)Cc2cc(NS(C)(=O)=O)ccc2O[C@@H]1CN(C)CC1CC1 1.2%, CCc1ccc(C(=O)CSc2nnc(C)c(=O)[nH]2)cc1 -1%, CN(C(=O)COC(=O)Cc1ccccc1[N+](=O)[O-])C1CCS(=O)(=O)C1 (configuration not stated) -3.3%, OCc1n[nH]c(CO)n1 -3.3%, CC(Oc1ccc(Cl)cc1)c1ccnn1S(C)(=O)=O (configuration not stated) -1.9%, Cc1cc(OC(=O)c2ccccc2)c([N+](=O)[O-])c(=O)[nH]1 -3.5%, COc1ccc(Cc2cc(-c3ccc(F)cc3)n[nH]c2=O)cc1 1.1%, N#Cc1c(-c2ccccc2)nc(SCc2cccc(C(F)(F)F)c2)[nH]c1=O 2.7%, Cc1ccc(OCC(=O)NCCCNC(=O)c2cccnc2)cc1C 2.8%, CC1C(=O)NC(=O)C1c1ccccc1 (configuration not stated) -2%, O=C(COC(=O)c1cc([N+](=O)[O-])ccc1NCc1ccccc1)NC1CCCCC1 0.9%, Cc1ccc(-n2c(C)cc(/C=C(\C#N)C(=O)NCC3CCCO3)c2C)cc1 (configuration not stated) 0.4%, CSc1ccc(C#N)cc1NC(=O)c1ccc(Cl)cc1 -9.6%, CN(C(=O)CSc1nnc(N)s1)c1c(N)n(Cc2ccccc2)c(=O)[nH]c1=O 2%, CCCCOc1ccc(NC(=O)[C@@H]2CCCN2C(=O)C2CCN(S(=O)(=O)c3ccc(C)cc3)CC2)cc1 -0.4%, COC(=O)Cn1cnc2scc(-c3ccc(C)c(C)c3)c2c1=O 1.3%, CC(O)C(NS(=O)(=O)c1ccc(Cl)cc1)C(=O)OCc1cc([N+](=O)[O-])cc2c1OCOC2 (configuration not stated) -3.7%, CNC(=O)NC(=O)C(OC(=O)c1cccc(S(=O)(=O)N2CCCCC2)c1)c1ccccc1 (configuration not stated) -0.2%

inhibition, active:
C/C(=N\Nc1ccc(S(N)(=O)=O)cc1[N+](=O)[O-])c1cccs1 97.5%, O=S(=O)(Nc1ccccc1Cl)c1cccc2nsnc12 52.9%, COCc1c(C(=O)N/N=C/C2CC=CCC2)nnn1-c1nonc1N (configuration not stated) 44.4%, O=C(Nc1cccnc1)c1cc2cc(Br)ccc2oc1=O 86.4%, CCc1ccc(NC(=O)CS(=O)CC(=O)NCCCc2ccccc2)cc1 (configuration not stated) 41.6%, COc1cccc(/C=N/NC(=O)c2[nH]nc3c2CCc2ccccc2-3)c1O 80%, O=C(NN=Cc1ccccc1O)NN=Cc1ccccc1O 59.1%, C=CC1=C(C(=O)O)N2C(=O)[C@@H](NC(=O)/C(=N/OCC(=O)O)c3csc(N)n3)[C@H]2SC1 97.4%, Cc1ccc(S(=O)(=O)c2c[nH]c3ccc(Cl)cc3c2=O)cc1 37.4%, O=C(CSC(=S)N1CCCCC1)c1c(F)cccc1F 87.8%, O=C(N/N=C/c1cccc(Br)c1)c1ccc(N2CCCC2=O)cc1 94.9%, N#Cc1c(-c2cccs2)nc(SCC(=O)c2ccc(Br)cc2)[nH]c1=O 78.8%, C=CC1=C(C(=O)O)N2C(=O)[C@@H](NC(=O)/C(=N\OCC(=O)O)c3csc(N)n3)[C@H]2SC1 85.4%, Cc1cc(C(=O)N2CCN(c3ccccn3)CC2)c(C)o1 39.4%, Cc1ccn2c(-c3csc(Nc4ccc(C(=O)O)cc4)n3)c(C)nc2c1 41.9%
